According to PMC6959540 (Nuclear medicine and biology, 2012):

Tests used:
hTRPV1 [1] = target: T1, hTRPV1 (Homo sapiens, UniProt Q8NER1); test: [^3H]RTX competition binding on CHO cells transfected with hTRPV1; conditions: read-out: binding affinity (Kd), [^3H]RTX as radioligand
Procedure, shortened: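 Stable Tet-Off CHO cells expressing human TRPV1 were induced 48 h in tetracycline-free medium, harvested and pelleted. Assay mix: DPBS with Ca2+/Mg2+, BSA 0.25 mg/mL, [3H]RTX 100 pM and varying competitor concentrations; 100 nM unlabelled RTX defined nonspecific binding. Incubation 60 min at 37 °C, ice-cooled, glycoprotein added, membranes pelleted by centrifugation. Pellets and supernatant were scintillation-counted and Ki fitted with the Hill equation.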

rTRPV1 [2] = target: T2, rTRPV1 (Rattus norvegicus, UniProt O35433); test: [^3H]RTX competition binding on CHO cells transfected with rTRPV1; conditions: read-out: binding affinity (Kd), [^3H]RTX as radioligand
T2 sequence (O35433 whole entry): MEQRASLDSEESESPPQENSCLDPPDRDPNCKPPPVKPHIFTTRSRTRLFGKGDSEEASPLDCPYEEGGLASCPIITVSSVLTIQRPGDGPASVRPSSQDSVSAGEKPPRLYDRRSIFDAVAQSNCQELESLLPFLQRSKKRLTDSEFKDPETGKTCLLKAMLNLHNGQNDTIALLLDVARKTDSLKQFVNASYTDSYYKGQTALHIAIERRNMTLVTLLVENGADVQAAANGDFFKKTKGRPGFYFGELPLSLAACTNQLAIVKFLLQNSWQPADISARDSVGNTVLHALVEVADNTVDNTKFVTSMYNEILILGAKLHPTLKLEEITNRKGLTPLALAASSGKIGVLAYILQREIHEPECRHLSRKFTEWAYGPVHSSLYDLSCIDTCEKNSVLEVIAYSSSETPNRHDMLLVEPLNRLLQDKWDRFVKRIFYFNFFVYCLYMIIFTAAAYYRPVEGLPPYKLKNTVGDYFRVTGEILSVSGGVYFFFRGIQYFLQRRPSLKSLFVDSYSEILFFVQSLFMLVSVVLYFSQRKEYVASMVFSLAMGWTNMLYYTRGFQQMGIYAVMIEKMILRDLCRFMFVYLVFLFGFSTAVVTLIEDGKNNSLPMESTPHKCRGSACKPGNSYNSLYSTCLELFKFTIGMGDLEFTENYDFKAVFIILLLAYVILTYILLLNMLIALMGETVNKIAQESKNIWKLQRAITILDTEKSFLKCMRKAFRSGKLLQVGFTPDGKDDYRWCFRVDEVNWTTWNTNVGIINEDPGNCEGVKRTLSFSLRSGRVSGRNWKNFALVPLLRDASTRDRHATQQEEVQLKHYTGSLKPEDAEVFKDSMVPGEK
Procedure, shortened: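 A stable Tet-Off CHO line with rat TRPV1 was induced for 48 h in tetracycline-free medium, harvested and pelleted, and pellets were stored at −20 °C. Binding used [3H]RTX (100 pM) plus graded competitor in DPBS with Ca2+/Mg2+ and BSA (0.25 mg/mL), at 37 °C for 60 min. Nonspecific binding was set with 100 nM unlabelled RTX. Membranes were pelleted after glycoprotein addition and scintillation-counted. Parameters came from Hill equation fits.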

hTRPV1 [3] = target: T1, hTRPV1; test: ^45Ca^2+ uptake in CHO-hTRPV1 cells; assay type: cell-based
Procedure, shortened: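 Tet-Off CHO-hTRPV1 cells at 50–70% confluency were induced 48 h without tetracycline. Assay medium was DMEM with BSA 0.25 mg/mL, 45Ca2+ 37 kBq/mL and increasing ligand concentrations. Antagonism wells also held capsaicin 75 nM; full-agonist reference was capsaicin 300 nM. After 5 min at 37 °C, cells were washed, lysed in RIPA buffer and scintillation-counted. Each point is the mean of four wells, fitted with the Hill equation.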

rTRPV1 [4] = target: T2, rTRPV1; test: ^45Ca^2+ uptake in CHO-rTRPV1 cells; assay type: cell-based
Procedure, shortened: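 CHO-rTRPV1 cells (Tet-Off) were induced for about 48 h without tetracycline. They were then exposed for 5 min at 37 °C to DMEM containing BSA (0.25 mg/mL), 45Ca2+ (37 kBq/mL) and increasing test compound. Agonism was referenced to 300 nM capsaicin, and antagonism was tested against 75 nM capsaicin. Cells were washed, lysed in RIPA buffer and scintillation-counted. Each point was the mean of four wells, fitted to the Hill equation.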

hTRPV1 [5] = target: T1, hTRPV1; conditions: read-out: IC50 reported for hTRPV1; cited from earlier work
[6] = Distribution coefficient n-octanol/phosphate buffer pH 7.4; assay type: physicochemical; conditions: 1-octanol / 0.025 M phosphate buffer pH 7.4
Procedure, shortened: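 HPLC-purified radiotracer (~37 MBq/mL in saline) was added to equal volumes of n-octanol and 0.025 M sodium phosphate buffer pH 7.4 (n=8). Tubes were vortexed for 1 min at room temperature and centrifuged at 3000 rpm for 10 min. Phase aliquots were weighed and gamma-counted. D was calculated as cpm/mL octanol over cpm/mL buffer, with volumes derived from mass and phase density.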

[7] = Biodistribution in control NMRI mice; assay type: in vivo; conditions: for % ID / % ID/g: control mice i.v.
Procedure, shortened: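 Male NMRI mice (32–43 g) under pentobarbital (60 mg/kg i.p.) or isoflurane (2% in oxygen) received about 9.25 MBq of radiotracer in saline via a lateral tail vein. They were decapitated at 2, 10 or 60 min p.i. (n=4 per time point). Organs and blood were dissected, weighed and gamma-counted. %ID was organ cpm over total recovered cpm. Blood mass was taken as 7% of body mass.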

TRPV1 receptor [8] = test: Biodistribution in NMRI mice pretreated with BCTC or SB366791; assay type: in vivo; conditions: 60 min p.i.
Procedure, shortened: (§1)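 Male NMRI mice (32–43 g), either pretreated s.c. 1 h before tracer or TRPV1−/−. Tracer was diluted in saline (<10% ethanol) and ~9.25 MBq given via lateral tail vein under pentobarbital (60 mg/kg i.p.) or isoflurane (2% in O2). Mice were decapitated at 2, 10 or 60 min (n=4 per time point). Tissues and blood were weighed and gamma-counted, and trigeminal nerve-to-blood activity ratios calculated. Values are mean ± SEM.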

TRPV1 receptor [9] = test: Biodistribution in TRPV1^-/- mice; assay type: in vivo; conditions: 60 min p.i.
Procedure, shortened: as §1

[10] = Plasma radiometabolites in mice; assay type: in vivo; conditions: mouse plasma
[11] = Brain radiometabolites in mice; assay type: in vivo; conditions: mouse brain
[12] = read-out: antagonist activity (Ki), capsaicin 75 nM
[13] = control mice, pentobarbital, i.v.

T1 sequence (Q8NER1 whole entry): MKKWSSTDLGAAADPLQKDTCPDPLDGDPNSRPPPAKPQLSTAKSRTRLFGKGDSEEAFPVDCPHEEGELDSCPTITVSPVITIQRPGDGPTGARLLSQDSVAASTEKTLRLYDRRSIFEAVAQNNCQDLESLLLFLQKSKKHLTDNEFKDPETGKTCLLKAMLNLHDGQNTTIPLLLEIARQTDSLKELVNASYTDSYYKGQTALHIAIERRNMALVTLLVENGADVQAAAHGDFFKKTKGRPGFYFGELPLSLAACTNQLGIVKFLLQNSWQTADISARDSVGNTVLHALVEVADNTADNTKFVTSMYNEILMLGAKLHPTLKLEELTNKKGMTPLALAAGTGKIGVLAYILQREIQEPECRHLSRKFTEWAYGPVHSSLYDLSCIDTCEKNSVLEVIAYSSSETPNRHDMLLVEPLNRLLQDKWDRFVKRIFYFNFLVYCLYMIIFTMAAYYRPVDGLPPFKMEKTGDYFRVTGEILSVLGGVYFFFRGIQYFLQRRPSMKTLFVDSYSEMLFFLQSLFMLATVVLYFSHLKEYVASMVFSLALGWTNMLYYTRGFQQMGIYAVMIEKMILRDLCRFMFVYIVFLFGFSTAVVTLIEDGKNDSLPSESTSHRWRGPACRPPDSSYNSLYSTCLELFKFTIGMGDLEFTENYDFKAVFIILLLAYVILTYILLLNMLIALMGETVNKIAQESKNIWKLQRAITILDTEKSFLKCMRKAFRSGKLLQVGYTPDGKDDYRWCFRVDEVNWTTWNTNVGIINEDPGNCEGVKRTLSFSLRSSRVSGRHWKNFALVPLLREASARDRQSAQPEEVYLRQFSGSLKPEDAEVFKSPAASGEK

## COc1cccc(NC(=O)/C=C/c2ccc(Cl)cc2)c1 [SB366791, N-(3-methoxyphenyl)-4-chlorocinnamide]
hTRPV1 [1]
  Kd: 0.28 ± 0.056 µM
rTRPV1 [2]
  Kd: 0.78 ± 0.14 µM
hTRPV1 [3]; agonism assay
  agonist effects: No agonist effects were observed
hTRPV1 [3]; [12]
  Ki: 0.197 ± 0.017 µM
rTRPV1 [4]; agonism assay
  agonist effects: No agonist effects were observed
rTRPV1 [4]; [12]
  Ki: 0.334 ± 0.017 µM
hTRPV1 [5]
  IC50: 0.0057 µM

## [11CH3]Oc1cccc(NC(=O)/C=C/c2ccc(Cl)cc2)c1 [[^11C]SB366791]
[6]
  log D: 3.5±0.1
[7]; Bladder+urine, 2 min p.i.
  % ID: 0.2±0.1 % ID
[7]; Bladder+urine, 10 min p.i.
  % ID: 8.0±2.5 % ID
[7]; Bladder+urine, 60 min p.i.
  % ID: 25.9±12.0 % ID
[7]; Blood, 2 min p.i.
  % ID: 9.9±1.0 % ID
  % ID/g: 3.6±0.4 % ID/g
[7]; Blood, 10 min p.i.
  % ID: 6.9±0.5 % ID
  % ID/g: 2.6±0.2 % ID/g
[7]; Blood, 60 min p.i.
  % ID: 2.3±0.2 % ID
  % ID/g: 0.8±0.1 % ID/g
[7]; Bone, 2 min p.i.
  % ID/g: 1.5±0.2 % ID/g
[7]; Bone, 10 min p.i.
  % ID/g: 1.2±0.4 % ID/g
[7]; Bone, 60 min p.i.
  % ID/g: 0.9±0.2 % ID/g
[7]; Carcass, 2 min p.i.
  % ID: 44.5±3.6 % ID
[7]; Carcass, 10 min p.i.
  % ID: 48.6±2.2 % ID
[7]; Carcass, 60 min p.i.
  % ID: 19.3±3.3 % ID
[7]; Cerebellum, 2 min p.i.
  % ID: 0.4±0.1 % ID
  % ID/g: 3.9±0.4 % ID/g
[7]; Cerebellum, 10 min p.i.
  % ID: 0.1±0.0 % ID
  % ID/g: 1.1±0.1 % ID/g
[7]; Cerebellum, 60 min p.i.
  % ID: 0.0±0.0 % ID
  % ID/g: 0.3±0.1 % ID/g
[7]; Cerebrum, 2 min p.i.
  % ID: 1.2±0.2 % ID
  % ID/g: 3.7±0.5 % ID/g
[7]; Cerebrum, 10 min p.i.
  % ID: 0.4±0.0 % ID
  % ID/g: 1.2±0.1 % ID/g
[7]; Cerebrum, 60 min p.i.
  % ID: 0.1±0.0 % ID
  % ID/g: 0.3±0.0 % ID/g
[7]; Heart, 2 min p.i.
  % ID: 0.9±0.1 % ID
  % ID/g: 5.0±1.0 % ID/g
[7]; Heart, 10 min p.i.
  % ID: 0.3±0.1 % ID
  % ID/g: 1.8±0.2 % ID/g
[7]; Heart, 60 min p.i.
  % ID: 0.1±0.0 % ID
  % ID/g: 0.6±0.0 % ID/g
[7]; Intestines, 2 min p.i.
  % ID: 8.9±0.6 % ID
[7]; Intestines, 10 min p.i.
  % ID: 13.0±1.5 % ID
[7]; Intestines, 60 min p.i.
  % ID: 33.8±6.2 % ID
[7]; Kidneys, 2 min p.i.
  % ID: 4.5±0.2 % ID
  % ID/g: 7.1±0.8 % ID/g
[7]; Kidneys, 10 min p.i.
  % ID: 5.0±1.0 % ID
  % ID/g: 7.9±1.2 % ID/g
[7]; Kidneys, 60 min p.i.
  % ID: 1.9±0.4 % ID
  % ID/g: 2.8±0.5 % ID/g
[7]; Liver, 2 min p.i.
  % ID: 28.6±2.5 % ID
  % ID/g: 14.2±2.5 % ID/g
[7]; Liver, 10 min p.i.
  % ID: 16.1±1.6 % ID
  % ID/g: 8.7±1.0 % ID/g
[7]; Liver, 60 min p.i.
  % ID: 8.9±3.2 % ID
  % ID/g: 4.6±2.1 % ID/g
[7]; Lungs, 2 min p.i.
  % ID: 1.5±0.4 % ID
  % ID/g: 4.5±0.3 % ID/g
[7]; Lungs, 10 min p.i.
  % ID: 0.9±0.2 % ID
  % ID/g: 2.7±0.1 % ID/g
[7]; Lungs, 60 min p.i.
  % ID: 0.5±0.2 % ID
  % ID/g: 1.6±1.0 % ID/g
[7]; Muscle, 2 min p.i.
  % ID/g: 1.2±0.3 % ID/g
[7]; Muscle, 10 min p.i.
  % ID/g: 1.3±0.2 % ID/g
[7]; Muscle, 60 min p.i.
  % ID/g: 0.4±0.1 % ID/g
[7]; Pancreas, 2 min p.i.
  % ID: 1.1±0.1 % ID
  % ID/g: 5.4±0.9 % ID/g
[7]; Pancreas, 10 min p.i.
  % ID: 0.6±0.1 % ID
  % ID/g: 2.7±0.2 % ID/g
[7]; Pancreas, 60 min p.i.
  % ID: 0.5±0.2 % ID
  % ID/g: 2.0±0.5 % ID/g
[7]; Skin, 2 min p.i.
  % ID/g: 1.3±0.1 % ID/g
[7]; Skin, 10 min p.i.
  % ID/g: 2.4±0.3 % ID/g
[7]; Skin, 60 min p.i.
  % ID/g: 1.1±0.3 % ID/g
[7]; Spleen, 2 min p.i.
  % ID: 0.6±0.2 % ID
  % ID/g: 4.0±0.8 % ID/g
[7]; Spleen, 10 min p.i.
  % ID: 0.2±0.0 % ID
  % ID/g: 2.0±0.2 % ID/g
[7]; Spleen, 60 min p.i.
  % ID: 0.2±0.0 % ID
  % ID/g: 1.4±0.3 % ID/g
[7]; Stomach, 2 min p.i.
  % ID: 1.4±0.2 % ID
[7]; Stomach, 10 min p.i.
  % ID: 2.0±0.7 % ID
[7]; Stomach, 60 min p.i.
  % ID: 1.8±0.7 % ID
[7]; Trigeminal nerve, 2 min p.i.
  % ID: 0.02±0.00 % ID
  % ID/g: 4.2±0.4 % ID/g
[7]; Trigeminal nerve, 10 min p.i.
  % ID: 0.01±0.00 % ID
  % ID/g: 3.4±0.2 % ID/g
[7]; Trigeminal nerve, 60 min p.i.
  % ID: 0.01±0.00 % ID
  % ID/g: 2.9±0.7 % ID/g
[7]; control mice, 2 min after injection
  total brain uptake: 1.6 % ID
[7]; control mice, 60 min p.i.
  total brain uptake: 0.1 % ID
[7]; control mice, isoflurane 2% in oxygen compared with pentobarbital 60 mg/kg i.p.
  SUV in trigeminal nerve, isoflurane versus pentobarbital anaesthesia: remarkable lower
[7]; [13]
  blood 2 min/60 min ratio: 4.3
  trigeminal nerve 2 min/60 min ratio: 1.5
TRPV1 receptor [8]; mice pretreated with BCTC 10 mg/kg s.c. 1 h before tracer
  trigeminal nerve-to-blood activity ratio: 1.0
TRPV1 receptor [8]; mice pretreated with SB366791 10 mg/kg s.c. 1 h before tracer
  trigeminal nerve-to-blood activity ratio: 1.3
TRPV1 receptor [9]
  trigeminal nerve-to-blood activity ratio: 0.8
[10]; 2 min after i.v. injection
  intact tracer in plasma, of recovered radioactivity: 52.0±3.0%
[10]; 2 min p.i.
  radiometabolites in plasma: 48.0%±3.0
[10]; 10 min p.i.
  radiometabolites in plasma: 82.4%±1.9
[11]; 2 min after injection
  intact tracer in brain, of total recovered radioactivity: 85.6%±3.7
[11]; 10 min after injection
  intact tracer in brain, of total recovered radioactivity: 67.2%±0.7
